Measurements from ChEMBL document CHEMBL2029270, “Irreversible inhibition of epidermal growth factor receptor activity by 3-aminopropanamides” (J Med Chem, 2012).
The source made the active and inactive calls. The rule behind the calls is not given here.

How the values were obtained:
[1] = target: T1, Epidermal growth factor receptor (Homo sapiens, UniProt P00533); conditions: A549, at 1 µM
NCI-H1975 [2] = assay: Antiproliferative activity against gefitinib-resistant human NCI-H1975 cells expressing EGFR T790M mutant after 3 days by MTT assay; format: functional, cell-based; conditions: NCI-H1975, 72 h
[3] = target: T1, Epidermal growth factor receptor; assay: Inhibition of human recombinant EGFR using Ulight-CAGAGAIETDKEYYTVKD as substrate after 15 mins by time-resolved fluorimetric analysis
[4] = target: T1, Epidermal growth factor receptor; conditions: A549, at 1 µM; remark: listed apart in the source
NCI-H1975 [5] = assay: Ratio of gefitinib IC50 to compound IC50 for human NCI-H1975 cells; format: functional
A549 [6] = assay: Drug uptake in human A549 cells at 1 uM incubated for 1 hr measured 8 hrs post-wash out by LC-MS analysis; format: ADME, cell-based; conditions: a549, 1 h
How it was run: (§1)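 A549 cells plated 24 h, then exposed 1 h at 37 °C to 1 μM compound (0.1% DMSO final), assayed immediately or 8 h after three washes with fresh medium. Ethanol extraction at 4 °C, extract dried, redissolved, quantified by LC−MS against 50 nM–5 μM calibration (LOQ 50 nM, LOD 20 nM).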

A549 [7] = assay: Drug uptake in human A549 cells at 1 uM after 1 hr by LC-MS analysis; format: ADME, cell-based; conditions: a549, 1 h
How it was run: as §1

[8] = Drug degradation of the compound assessed as thiol-conjugate formation at 1 uM up to 24 hrs at pH 7.4 in the presence of GSH; format: physicochemical; conditions: buffer, pH 7.4, 24 h
How it was run: (§2)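 Conjugate formation checked by HPLC−UV and HPLC−ESI-MS after adding freshly prepared thiol (2 mM; cysteamine, NAC, DTT or reduced GSH) to PBS pH 7.4 holding compound at 1 μM, 37 °C; sampled up to 24 h.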

[9] = Chemical stability of the compound in 0.01 M borate buffer assessed as compound remaining at 1 uM after 24 hrs at pH 9; format: physicochemical; conditions: read-out: Stability
How it was run: (§3)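 Buffer stability at pH 7.4 or pH 9.0, compound at 1 μM, 37 °C for 24 h; percentage of parent left measured by LC−UV and LC−ESI-MS, mean ± SD, n = 3.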

[10] = target: T2, Receptor tyrosine-protein kinase erbB-2 (Homo sapiens, UniProt P04626); assay: Inhibition of ErbB2 up to 10 uM by time-resolved fluorometry
[11] = Drug degradation of the compound assessed as thiol-conjugate formation at 1 uM up to 24 hrs at pH 7.4 in the presence of cysteamine; format: physicochemical; conditions: buffer, pH 7.4, 24 h
How it was run: as §2

[12] = Drug degradation of the compound assessed as thiol-conjugate formation at 1 uM up to 24 hrs at pH 7.4 in the presence of NAC; format: physicochemical; conditions: buffer, pH 7.4, 24 h
How it was run: as §2

[13] = Chemical stability of the compound assessed as compound remaining at 1 uM after 1 hr at pH 7.4 in the presence of cysteamine; format: physicochemical; conditions: buffer, read-out: Stability
How it was run: (§4)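 Test compound (1 μM) in PBS pH 7.4 with freshly prepared thiol (DTT, GSH, NAC or cysteamine, 2 mM), incubated 1 h at 37 °C; parent remaining quantified by LC−UV and LC−ESI-MS, mean ± SD, n = 3.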

A549 [14] = assay: Drug metabolism in human A549 cell lysate assessed as N-(4-(3-bromophenylamino)quinazolin-6-yl)acrylamide-cysteine adduct level at 10 uM after 1 hr by HPLC-HRMS analysis; format: ADME, cell-based; conditions: a549, 1 h
How it was run: (§5)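 A549 cells grown 2 days, lysed by freeze/thaw; lysate pre-spiked with 2 mM cysteine, compound added from fresh DMSO stock to 10 μM final, 37 °C. Aliquots at 0, 1 and 4 h quenched with double volume acetonitrile, centrifuged, analysed by LC−HRMS in positive ion mode.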

[15] = Chemical stability of the compound assessed as compound remaining at 1 uM after 1 hr at pH 7.4 in the presence of DTT; format: physicochemical; conditions: buffer, read-out: Stability
How it was run: as §4

[16] = Chemical stability of the compound assessed as compound remaining at 1 uM after 1 hr at pH 7.4 in the presence of NAC; format: physicochemical; conditions: buffer, read-out: Stability
How it was run: as §4

[17] = Chemical stability of the compound assessed as compound remaining at 1 uM after 1 hr at pH 7.4 in the presence of GSH; format: physicochemical; conditions: buffer, read-out: Stability
How it was run: as §4

A549 [18] = assay: Prodrug conversion in human A549 cell lysate assessed as N-(4-(3-bromophenylamino)quinazolin-6-yl)acrylamide level at 10 uM after 1 hr by HPLC-HRMS analysis; format: ADME, cell-based; conditions: a549, 1 h
How it was run: as §5

[19] = Drug degradation of the compound assessed as thiol-conjugate formation at 1 uM up to 24 hrs at pH 7.4 in the presence of DTT; format: physicochemical; conditions: buffer, pH 7.4, 24 h
How it was run: as §2

[20] = Chemical stability of the compound in 0.01 M PBS buffer assessed as compound remaining at 1 uM after 24 hrs at pH 7.4; format: physicochemical; conditions: read-out: Stability
How it was run: as §3

[21] = Metabolic stability in rat plasma assessed as compound remaining at 1 uM after 24 hrs; format: ADME, cell-free; conditions: read-out: Stability
How it was run: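 Incubation of compound (1 μM) in 80% (v/v) rat plasma at 37 °C for 24 h; parent remaining determined by LC−UV and LC−ESI-MS, mean ± SD, n = 3.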

[22] = target: T2, Receptor tyrosine-protein kinase erbB-2; assay: Inhibition of ErbB2 by time-resolved fluorometry
[23] = tested on: Epidermal growth factor receptor (Homo sapiens), P00533 [T790M]; assay: (§6) Inhibition of EGFR T790M mutant autophosphorylation in human NCI-H1975 cells after 1 hr by Western blot analysis; format: cell-based
[24] = target: Epidermal growth factor receptor (Homo sapiens, UniProt P00533, T790M); assay: as §6; format: cell-based
Chain of Epidermal growth factor receptor (Homo sapiens, UniProt P00533, T790M) (P00533 whole entry T790M): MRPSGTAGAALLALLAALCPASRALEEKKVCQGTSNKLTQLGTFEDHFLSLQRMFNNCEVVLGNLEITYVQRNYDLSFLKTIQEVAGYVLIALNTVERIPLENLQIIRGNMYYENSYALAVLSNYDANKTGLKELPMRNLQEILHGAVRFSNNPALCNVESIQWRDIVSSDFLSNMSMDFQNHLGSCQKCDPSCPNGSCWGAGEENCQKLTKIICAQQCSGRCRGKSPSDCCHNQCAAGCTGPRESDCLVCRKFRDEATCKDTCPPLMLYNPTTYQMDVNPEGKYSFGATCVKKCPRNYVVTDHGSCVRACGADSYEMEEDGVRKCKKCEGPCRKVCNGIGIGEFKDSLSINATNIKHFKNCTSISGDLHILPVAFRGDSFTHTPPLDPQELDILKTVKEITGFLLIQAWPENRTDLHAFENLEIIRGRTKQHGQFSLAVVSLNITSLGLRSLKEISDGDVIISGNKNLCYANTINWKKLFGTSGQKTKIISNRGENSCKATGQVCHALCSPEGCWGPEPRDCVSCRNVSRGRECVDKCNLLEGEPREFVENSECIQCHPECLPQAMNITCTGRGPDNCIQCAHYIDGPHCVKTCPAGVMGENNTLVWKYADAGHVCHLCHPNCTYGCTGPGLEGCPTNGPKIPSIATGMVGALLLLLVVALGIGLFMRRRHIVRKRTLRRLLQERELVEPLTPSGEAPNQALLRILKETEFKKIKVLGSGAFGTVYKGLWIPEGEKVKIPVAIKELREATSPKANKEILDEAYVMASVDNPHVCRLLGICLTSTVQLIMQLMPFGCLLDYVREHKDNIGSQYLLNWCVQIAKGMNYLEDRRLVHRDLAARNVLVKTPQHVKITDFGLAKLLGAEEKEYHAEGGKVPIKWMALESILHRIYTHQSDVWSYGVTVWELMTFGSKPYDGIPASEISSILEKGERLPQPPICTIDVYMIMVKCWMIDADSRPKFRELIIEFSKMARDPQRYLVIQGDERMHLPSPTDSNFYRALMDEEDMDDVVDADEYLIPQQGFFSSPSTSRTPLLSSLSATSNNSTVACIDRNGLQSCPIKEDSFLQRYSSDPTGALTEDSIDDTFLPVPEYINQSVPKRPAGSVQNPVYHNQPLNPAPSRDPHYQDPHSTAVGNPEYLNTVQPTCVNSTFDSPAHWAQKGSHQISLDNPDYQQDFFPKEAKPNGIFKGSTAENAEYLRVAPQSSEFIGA

T1 sequence (P00533 whole entry): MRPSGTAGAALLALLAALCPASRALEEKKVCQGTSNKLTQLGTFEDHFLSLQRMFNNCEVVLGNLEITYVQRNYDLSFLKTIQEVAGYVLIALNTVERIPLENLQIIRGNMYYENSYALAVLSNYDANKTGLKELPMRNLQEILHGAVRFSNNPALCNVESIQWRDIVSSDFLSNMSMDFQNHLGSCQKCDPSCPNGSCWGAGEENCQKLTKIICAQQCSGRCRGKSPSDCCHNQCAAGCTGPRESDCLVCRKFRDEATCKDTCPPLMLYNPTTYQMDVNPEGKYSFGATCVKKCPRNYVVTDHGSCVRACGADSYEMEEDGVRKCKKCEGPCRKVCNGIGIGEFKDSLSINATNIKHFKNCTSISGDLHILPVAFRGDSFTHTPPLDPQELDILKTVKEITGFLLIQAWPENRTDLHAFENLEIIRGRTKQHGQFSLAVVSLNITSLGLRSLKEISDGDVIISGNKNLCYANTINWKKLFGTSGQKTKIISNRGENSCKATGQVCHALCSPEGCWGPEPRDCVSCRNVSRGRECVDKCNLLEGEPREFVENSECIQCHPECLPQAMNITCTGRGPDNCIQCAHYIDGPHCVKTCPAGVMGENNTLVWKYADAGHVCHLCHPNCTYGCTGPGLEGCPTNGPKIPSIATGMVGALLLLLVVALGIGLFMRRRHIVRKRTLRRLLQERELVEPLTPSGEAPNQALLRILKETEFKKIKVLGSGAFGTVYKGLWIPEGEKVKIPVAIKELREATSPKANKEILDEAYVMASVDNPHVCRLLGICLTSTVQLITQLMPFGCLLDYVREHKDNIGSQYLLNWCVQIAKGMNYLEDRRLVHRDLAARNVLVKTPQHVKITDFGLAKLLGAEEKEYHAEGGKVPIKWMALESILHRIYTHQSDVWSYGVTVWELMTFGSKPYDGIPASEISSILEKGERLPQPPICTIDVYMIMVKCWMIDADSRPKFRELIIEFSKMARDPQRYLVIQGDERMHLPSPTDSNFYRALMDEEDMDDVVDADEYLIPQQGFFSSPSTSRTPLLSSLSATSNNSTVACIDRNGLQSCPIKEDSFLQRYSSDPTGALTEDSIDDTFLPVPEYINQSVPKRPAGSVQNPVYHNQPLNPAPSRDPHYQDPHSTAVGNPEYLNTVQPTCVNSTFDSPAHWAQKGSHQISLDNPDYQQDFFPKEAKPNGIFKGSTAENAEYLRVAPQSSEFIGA
T2 sequence (P04626 whole entry): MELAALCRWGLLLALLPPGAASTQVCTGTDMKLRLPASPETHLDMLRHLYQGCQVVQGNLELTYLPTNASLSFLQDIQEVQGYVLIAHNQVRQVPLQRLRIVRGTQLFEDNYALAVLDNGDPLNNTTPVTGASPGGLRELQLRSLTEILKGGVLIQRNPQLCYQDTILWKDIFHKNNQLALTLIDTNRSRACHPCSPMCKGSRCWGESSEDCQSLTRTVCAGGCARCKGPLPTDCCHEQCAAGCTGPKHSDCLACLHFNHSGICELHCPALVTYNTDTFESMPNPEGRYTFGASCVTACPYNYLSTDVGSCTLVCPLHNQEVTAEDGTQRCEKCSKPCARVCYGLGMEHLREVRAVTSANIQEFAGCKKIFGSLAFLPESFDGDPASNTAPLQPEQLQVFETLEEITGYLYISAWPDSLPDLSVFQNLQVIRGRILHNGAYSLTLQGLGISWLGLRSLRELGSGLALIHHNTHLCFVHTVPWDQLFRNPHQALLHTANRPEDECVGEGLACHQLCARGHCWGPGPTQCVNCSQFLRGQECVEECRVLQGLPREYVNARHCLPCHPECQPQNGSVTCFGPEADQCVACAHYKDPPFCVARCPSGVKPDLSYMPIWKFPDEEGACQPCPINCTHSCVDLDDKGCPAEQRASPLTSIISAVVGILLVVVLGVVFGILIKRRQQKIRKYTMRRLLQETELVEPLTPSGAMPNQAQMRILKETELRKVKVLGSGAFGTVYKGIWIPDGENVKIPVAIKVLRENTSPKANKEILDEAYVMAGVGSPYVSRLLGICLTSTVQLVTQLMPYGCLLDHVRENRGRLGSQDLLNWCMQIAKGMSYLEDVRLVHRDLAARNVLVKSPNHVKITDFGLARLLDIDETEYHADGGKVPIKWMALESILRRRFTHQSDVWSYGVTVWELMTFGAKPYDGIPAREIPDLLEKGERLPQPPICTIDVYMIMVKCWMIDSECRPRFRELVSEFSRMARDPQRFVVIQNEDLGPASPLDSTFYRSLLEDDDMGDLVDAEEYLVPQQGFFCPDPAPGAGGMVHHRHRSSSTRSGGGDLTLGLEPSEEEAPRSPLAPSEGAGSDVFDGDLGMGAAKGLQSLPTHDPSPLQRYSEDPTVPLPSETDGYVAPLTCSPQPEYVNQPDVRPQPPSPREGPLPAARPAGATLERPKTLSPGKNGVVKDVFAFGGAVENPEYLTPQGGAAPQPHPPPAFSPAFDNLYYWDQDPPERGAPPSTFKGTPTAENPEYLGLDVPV
Chain of Epidermal growth factor receptor (Homo sapiens), P00533 [T790M] (P00533 whole entry T790M): as the sequence (P00533 whole entry T790M) above

Row | inhibition [1] [%] | IC50 (NCI-H1975 [2]) [nM] | IC50 [3] [nM] | inhibition [4] [%] | Compound | further results
1 | 97 | 2110 | 0.29 | 97 | CCOc1cc2ncnc(Nc3ccc(F)c(Cl)c3)c2cc1NC(=O)CCN1CCOCC1 | Ratio IC50 (NCI-H1975 [5]): 3
2 | 39 | 2760 | 37.5 | 48 | CCOc1cc2ncc(C#N)c(Nc3ccc(OCc4ccccn4)c(Cl)c3)c2cc1NC(=O)CCN1CCOCC1 | –
3 | – | – | – | – | Nc1ccc2ncnc(Nc3cccc(Br)c3)c2c1 | Drug uptake (A549 [6]): Not Active; Drug uptake (A549 [7]): 0.105 nmol/mg
4 | 92 | 1610 | 0.51 | 98 | CCOc1cc2ncnc(Nc3ccc(F)c(Cl)c3)c2cc1NC(=O)CCN1CCCCC1 | Ratio IC50 (NCI-H1975 [5]): 3
5 | 48 | 3930 | 2.02 | 86 | CCOc1cc2ncc(C#N)c(Nc3ccc(F)c(Cl)c3)c2cc1NC(=O)CCN1CCOCC1 | –
6 | 93 | 6670 | 0.27 | 95 | O=C(CCN1CCCCC1)Nc1ccc2ncnc(Nc3cccc(Br)c3)c2c1 | –
7 | – | – | – | – | CN(C)CCC(=O)Nc1ccc2ncnc(Nc3cccc(Br)c3)c2c1 | Drug degradation [8]: Not Active; remaining at 24 h, 1 µM [9]: 77%; inhibition [10]: inactive; Drug degradation [11]: Not Active; Drug degradation [12]: Not Active; remaining at 1 h, 1 µM [13]: 100%; Drug uptake (A549 [6]): Not Active; Drug metabolism (A549 [14]): Active; remaining at 1 h, 1 µM [15]: 99.2%; remaining at 1 h, 1 µM [16]: 100%; remaining at 1 h, 1 µM [17]: 101%; Drug metabolism (A549 [18]): Active; Drug degradation [19]: Not Active; Drug uptake (A549 [7]): 0.05 nmol/mg; remaining at 24 h, 1 µM [20]: 97.5%; remaining at 24 h, 1 µM [21]: 98.7%
8 | – | – | – | – | C=CC(=O)Nc1ccc2ncnc(Nc3cccc(Br)c3)c2c1 | Drug degradation [8]: Active; remaining at 24 h, 1 µM [9]: 105%; Drug degradation [11]: Active; Drug degradation [12]: Active; remaining at 1 h, 1 µM [13]: 20.1%; Drug uptake (A549 [6]): Not Active; remaining at 1 h, 1 µM [15]: 100%; remaining at 1 h, 1 µM [16]: 85.6%; remaining at 1 h, 1 µM [17]: 63.8%; Drug uptake (A549 [7]): Not Active; remaining at 24 h, 1 µM [20]: 102%; remaining at 24 h, 1 µM [21]: 21.8%
9 | 59 | 2030 | 12.5 | 61 | CCOc1cc2ncc(C#N)c(Nc3ccc(OCc4ccccn4)c(Cl)c3)c2cc1NC(=O)CCN(C)C | IC50 [22]: 970 nM
10 | 33 | 3570 | 1.46 | 92 | C=CC(=O)Nc1cc2c(Nc3ccc(F)c(Cl)c3)c(C#N)cnc2cc1OCC | –
11 | 82 | 2730 | 2.21 | 92 | CCOc1cc2ncc(C#N)c(Nc3ccc(F)c(Cl)c3)c2cc1NC(=O)CCN1CCCCC1 | –
12 | 99 | 1620 | 0.18 | 96 | C=CC(=O)Nc1cc2c(Nc3ccc(F)c(Cl)c3)ncnc2cc1OCC | –
13 | 10 | 13600 | 17.4 | 47 | CN(C)CCC(=O)N(C)c1ccc2ncnc(Nc3cccc(Br)c3)c2c1 | –
14 | 67 | 2370 | 0.68 | 88 | CCOc1cc2ncc(C#N)c(Nc3ccc(F)c(Cl)c3)c2cc1NC(=O)CCN(C)C | –
15 | 58 | 710 | 24.8 | 71 | CCOc1cc2ncc(C#N)c(Nc3ccc(OCc4ccccn4)c(Cl)c3)c2cc1NC(=O)CCN1CCCCC1 | IC50 [22]: 980 nM; inhibition [23]: Dose-dependent effect; IC50 [24]: 150 nM; Ratio IC50 (NCI-H1975 [5]): 11
16 | 100 | 2210 | 0.27 | 98 | CCOc1cc2ncnc(Nc3ccc(F)c(Cl)c3)c2cc1NC(=O)CCN(C)C | Ratio IC50 (NCI-H1975 [5]): 3
17 | 91 | > 20000 | 0.51 | 98 | O=C(CCN1CCOCC1)Nc1ccc2ncnc(Nc3cccc(Br)c3)c2c1 | –
